Assay results as given in article PMC7262549 (Biochemistry and Biophysics Reports, 2020).
Like-named read-outs stand apart in the source and are kept apart here.

Legend:
Conditions in all cases: 4 mM MgSO4
Dkum (wt) [1] = assay: luminometry, peak light intensity, Michaelis-Menten fit; format: biochemical, Drilaster kumejimensis
Sfla (wt) [2] = assay: as above; format: biochemical, Stenocladius flavipennis
MALuci2 (wt) = assay: luminometry, peak light intensity, Michaelis-Menten fit; format: biochemical, Luciola sp.
Outline: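 Wild-type luciferase coding sequence from lantern cDNA, expressed from pRSET-B in E. coli JM109(DE3) and Ni-NTA purified. Luciferin Km: 50 μg/mL partially purified enzyme, luciferin 0.6–640 μM. ATP Km: 50 μg/mL purified enzyme, ATP 5–1920 μM. Light emission recorded 10 s at 0.02 s gating on a luminometer. Rate taken as peak intensity; Km from least-squares Michaelis–Menten fit.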

Psag (wt) [3] = assay: luminometry, peak light intensity, Michaelis-Menten fit; format: biochemical, Pristolycus sagulatus
Pmat (wt) [4] = assay: as above; format: biochemical, Pyrocoelia matsumurai kumejimensis
Sfla (wt) [5] = test system: Sfla (wt)
Psag (wt) [6] = test system: Psag (wt)
Dkum (wt) [7] = test system: Dkum (wt)
Pmat (wt) [8] = test system: Pmat (wt)
[9] = read-out: Km (ATP μM), 50 mM Tris-HCl pH 8.0, 1 mM luciferin
[10] = read-out: Km (luciferin μM), 50 mM Tris-HCl pH 8.0, 2 mM ATP

Q: For `Nc1ncnc2c1ncn2[C@@H]1O[C@H](COP(=O)(O)OP(=O)(O)OP(=O)(O)O)[C@@H](O)[C@H]1O` [ATP], which Km (Dkum (wt) [1]; [9]) is on record?
A: The Km was 127 µM.

Q: And the Km (Sfla (wt) [2]; [9])?
A: Its Km is 21.5 µM.

Q: What about the Km (MALuci2 (wt); [9]) of the same compound?
A: The Km was 188 µM.

Q: And the Km (Psag (wt) [3]; [9])?
A: The Km was 194 µM.

Q: What about the Km (Pmat (wt) [4]; [9]) of the same compound?
A: The Km was 104 µM.

Q: And the Km (Sfla (wt) [5]; [9])?
A: The Km was 9 µM.

Q: And the Km (Psag (wt) [6]; [9])?
A: The Km was 282 µM.

Q: What about the Km (Dkum (wt) [7]; [9]) of the same compound?
A: The Km was 26.8 µM.

Q: What about the Km (Pmat (wt) [8]; [9]) of the same compound?
A: Its Km is 98.1 µM.

Q: What does the source list for `O=C(O)[C@H]1CSC(c2nc3ccc(O)cc3s2)=N1` [D-luciferin]?
A: Km (Dkum (wt) [1]; [10]): 60.1 µM; Km (Sfla (wt) [2]; [10]): 16.6 µM; Km (MALuci2 (wt); [10]): 4.25 µM; Km (Psag (wt) [3]; [10]): 4.9 µM; Km (Pmat (wt) [4]; [10]): 14.2 µM; Km (Sfla (wt) [5]; [10]): 6.6 µM; Km (Psag (wt) [6]; [10]): 222 µM; Km (Dkum (wt) [7]; [10]): 19.4 µM; Km (Pmat (wt) [8]; [10]): 62.2 µM
